In publication PMC6607395 (Molecular Pharmaceutics, 2019):

Legend:
[1] = test system: DU145 (PSMA−) tumors; experiment: In vivo imaging and biodistribution, DU145 xenograft; design: species or system mouse; conditions: DU145 model, 17 nmol/kg tail vein, 1–72 h
[2] = test system: LNCaP (PSMA+) tumors; experiment: In vivo imaging and biodistribution, LNCaP xenograft; design: species or system mouse; conditions: for ex vivo tissue biodistribution: 72 h postinjection, 17 nmol/kg; for whole body fluorescence signal over time: LNCaP model, 17 nmol/kg tail vein, 1–72 h
Outline: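 Male athymic nu/nu mice (5 weeks old) carried subcutaneous LNCaP (5 × 10^6 cells) or DU145 (1 × 10^6 cells) flank tumours in 1:1 HBSS/Matrigel, grown to 100–150 mm3. Each received one tail-vein injection of 17 nmol/kg in 1% DMSO/99% saline (n = 3). Whole-body imaging ran at 1, 4, 24, 48 and 72 h (ex 685, em 800 nm). At 72 h, tumours, liver, kidney, heart and blood were excised, rinsed, weighed and imaged ex vivo, and mean AFU/mg was calculated.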

[3] = target: rhPSMA (Homo sapiens, UniProt Q04609); experiment: PSMA enzyme inhibition assay; type: biochemical
[4] = Pharmacokinetic profile in rats; conditions: rat; for presence in plasma over time: single IV 0.1 μmol/kg
[5] = target: TTR in human serum (Homo sapiens, UniProt P02766); experiment: Fluorescent probe exclusion; type: binding; conditions: for TTR occupancy: 10 μM ligand, human serum (TTR ∼5 μM), after 3 h relative to probe alone
[6] = target: human TTR (Homo sapiens, UniProt P02766); experiment: Fluorescence polarization; type: binding
[7] = target: Cathepsin B from human liver (Homo sapiens, UniProt P07858); experiment: MMAE release following cathepsin B cleavage; type: in vitro ADME; conditions: 20 μM compound, cathepsin B 100 nM, pH 5.5, 37 °C, within 15 min
Outline: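 Human liver cathepsin B was activated for 15 min at ambient temperature in 25 mM sodium acetate, 1 mM EDTA and 9.2 mM DTT, pH 5.5. It was then used at 100 nM with 20 μM substrate in 25 mM sodium acetate/1 mM EDTA, pH 5.5, at 37 °C. Aliquots taken at 0, 15, 30 min, 1 h and 2 h were quenched in acidified acetonitrile–water, chilled and centrifuged. Free MMAE was quantified by HPLC-UV at 210 nm, and its identity was confirmed by LC–MS/MS.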

rhPSMA, sequence (Q04609 whole entry): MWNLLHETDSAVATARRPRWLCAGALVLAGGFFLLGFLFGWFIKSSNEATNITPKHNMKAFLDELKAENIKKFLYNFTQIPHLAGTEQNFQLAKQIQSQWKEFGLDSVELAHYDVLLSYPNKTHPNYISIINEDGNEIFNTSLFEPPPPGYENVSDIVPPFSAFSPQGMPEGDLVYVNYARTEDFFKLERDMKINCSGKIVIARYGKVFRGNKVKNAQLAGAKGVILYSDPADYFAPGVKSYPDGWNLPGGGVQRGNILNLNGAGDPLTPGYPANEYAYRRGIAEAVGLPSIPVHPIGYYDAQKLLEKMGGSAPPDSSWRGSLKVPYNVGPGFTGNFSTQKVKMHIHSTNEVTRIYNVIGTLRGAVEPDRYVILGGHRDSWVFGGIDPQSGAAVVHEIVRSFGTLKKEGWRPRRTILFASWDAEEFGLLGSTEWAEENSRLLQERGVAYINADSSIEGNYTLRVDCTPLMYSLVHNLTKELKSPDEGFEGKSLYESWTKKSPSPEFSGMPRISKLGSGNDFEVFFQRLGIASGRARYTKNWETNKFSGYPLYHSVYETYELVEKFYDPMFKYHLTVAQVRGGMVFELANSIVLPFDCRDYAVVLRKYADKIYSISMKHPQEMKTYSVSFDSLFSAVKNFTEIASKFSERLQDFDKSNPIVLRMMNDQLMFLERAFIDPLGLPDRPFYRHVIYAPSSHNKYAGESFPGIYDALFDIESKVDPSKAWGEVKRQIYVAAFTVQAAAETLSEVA

Row | SMILES | Ki ([3]; Ki on PSMA, absence of TTR) | TTR occupancy [5] | Kd [6] | whole body fluorescence signal over time [1] | ex vivo tissue biodistribution [2] | whole body fluorescence signal over time [2] | presence in plasma over time [4] | further results
1 | CC[C@H](C)[C@@H]([C@@H](CC(=O)N1CCC[C@H]1[C@H](OC)[C@@H](C)C(=O)N[C@H](C)[C@@H](O)c1ccccc1)OC)N(C)C(=O)[C@@H](NC(=O)[C@H](C(C)C)N(C)C(=O)OCc1ccc(NC(=O)[C@H](CCCNC(N)=O)NC(=O)[C@@H](NC(=O)CCCCCN2C(=O)CC(SCCC(=O)N[C@@H](Cc3cn(CCOCCNCCCCCCOc4cc(OCCCc5c(C)n[nH]c5C)cc(C(=O)O)c4)nn3)C(=O)NCCCCCC(=O)NCCCC[C@H](NC(=O)N[C@@H](CCC(=O)O)C(=O)O)C(=O)O)C2=O)C(C)C)cc1)C(C)C (stereo partly shown) [TFM2] |  |  |  |  |  |  |  | MMAE release [7]: 98%
2 | Cc1n[nH]c(C)c1CCCOc1cc(OCCCCCCN)cc(C(=O)O)c1 [ligand 2] |  |  | 48.9 nM |  |  |  |  | receptor occupancy at 10 µM ([5]; read-out: TTR occupancy): 80.4 ± 0.7%
3 | C#CCC(N)C(=O)NCCCCCC(=O)NCCCCC(NC(=O)NC(CCC(=O)O)C(=O)O)C(=O)O (stereo not shown) [ligand 22] | 9.5 nM |  |  |  |  |  |  | 
4 | O=C(O)c1ccc2nc(-c3cc(Cl)cc(Cl)c3)oc2c1 [tafamidis, reference compound] |  | 50.8 ± 2.0% |  |  |  |  |  | 

Second part, led by results:

Row | Ki ([3]; Ki on PSMA, absence of TTR) | TTR occupancy [5] | Kd [6] | SMILES | whole body fluorescence signal over time [1] | ex vivo tissue biodistribution [2] | whole body fluorescence signal over time [2] | presence in plasma over time [4] | further results
5 | 20.7 nM |  |  | C#CC[C@H](NC(=O)CCCCC[N+]1=C(C=CC2=CC(=CC=C3N(C)c4ccc(S(=O)(=O)O)cc4C3(C)C)CCC2)C(C)(C)c2cc(S(=O)(=O)[O-])ccc21)C(=O)NCCCCCC(=O)NCCCC[C@H](NC(=O)N[C@@H](CCC(=O)O)C(=O)O)C(=O)O [BFM1] | significantly reduced at 4 h postinjection and reduced to the background level at 24 h | accumulated predominantly in PSMA expressing LNCaP tumors, with no substantial fluorescence activity in other tissues except kidneys | significantly reduced at 4 h postinjection and reduced to the background level at 24 h | no measurable amount of BFM1 after 4 h | 
6 | 32.8 nM | 57.6 ± 1.9% | 374 nM | Cc1n[nH]c(C)c1CCCOc1cc(OCCCCCCNCCOCCn2cc(C[C@H](NC(=O)CCCCC[N+]3=C(C=CC4=CC(=CC=C5N(C)c6ccc(S(=O)(=O)O)cc6C5(C)C)CCC4)C(C)(C)c4cc(S(=O)(=O)[O-])ccc43)C(=O)NCCCCCC(=O)NCCCC[C@H](NC(=O)N[C@@H](CCC(=O)O)C(=O)O)C(=O)O)nn2)cc(C(=O)O)c1 [TFM1] | maintained a very high fluorescence signal at 4 h and the signal was maintained for up to 48 h postinjection | accumulated predominantly in PSMA expressing LNCaP tumors, with no substantial fluorescence activity in other tissues except kidneys | maintained a very high fluorescence signal at 4 h and the signal was maintained for up to 48 h postinjection | still present even after 24 h | fold enhanced uptake in LNCaP compared to BFM1 ([2]; excised tumors, 72 h): ~3 fold; fold higher fluorescent signal in LNCaP compared to DU145 tumors ([2]; excised tumors, 72 h): ~7 fold; Ki ([3]; Ki on PSMA in the presence of TTR, 1 μM TTR): 33.8 nM; fold higher MRT compared to BFM1 ([4]; IV 0.1 μmol/kg): ~16 fold; fold increase in t1/2 compared to BFM1 ([4]; IV 0.1 μmol/kg): ~6.6 fold
